# Experimental data as given in ChEMBL document CHEMBL4196006, “Aryl thiosemicarbazones for the treatment of trypanosomatidic infections” (Eur J Med Chem, 2018).
# Key:
# [1] = Cytotoxicity against human THP1 cells assessed as decrease in viable cells after 72 hrs by MTT assay; format: cell-based, THP-1; details: THP1 cells
# Summary of the method: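 THP-1-derived macrophages exposed to compounds for 72 h, tested at 100 μM or in dose-response; viability read by MTT colorimetric assay.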
# Trypanosoma brucei [2] = test: Antitrypanosomal activity against Trypanosoma brucei Lister 427 bloodstream form after 72 hrs by SYBR Green assay; format: functional, organism-based; details: Lister 427, 72 h
# [3] = target: T1, Pteridine reductase 1 (Leishmania major) (UniProt Q01782); test: Inhibition of Leishmania major PTR1 at 50 uM using H2B as substrate in presence of NADPH by photometric analysis relative to control
# T1 sequence (whole entry): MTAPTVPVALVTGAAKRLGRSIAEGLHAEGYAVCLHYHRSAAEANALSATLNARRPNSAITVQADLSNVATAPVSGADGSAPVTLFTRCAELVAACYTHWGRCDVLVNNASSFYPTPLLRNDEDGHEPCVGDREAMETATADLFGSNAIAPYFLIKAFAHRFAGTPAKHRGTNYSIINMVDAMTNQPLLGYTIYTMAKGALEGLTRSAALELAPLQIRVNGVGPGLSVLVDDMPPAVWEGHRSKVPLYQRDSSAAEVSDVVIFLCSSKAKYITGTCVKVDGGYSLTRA
# Leishmania infantum = test: Antileishmanial activity against Leishmania infantum amastigote form after 72 hrs by steady-Glo reagent based assay; format: functional, organism-based
# Summary of the method: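 Intramacrophage L. infantum amastigotes in THP-1-derived macrophages, tested at 50 μM or in dose-response. Plates held 72 h at 37 °C, 5% CO2. Medium was replaced by PBS, macrophages lysed, and parasites read by Steady-Glo luminescence. High-content imaging gave host cell number, infection ratio (infected/total cells) and parasites per infected cell. Values are means of at least two independent experiments.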
# Trypanosoma brucei [4] = test: Antitrypanosomal activity against Trypanosoma brucei Lister 427 bloodstream form after 72 hrs by resazurin dye-based assay; format: functional, organism-based; details: Lister 427, 72 h
# [5] = Cytotoxicity against human A549 cells assessed as growth inhibition at 10 uM after 48 hrs by CellTiter-Glo assay relative to control; values are per cent of control; details: A549 cells
# CYP3A4 = CYP3A4 (Homo sapiens, UniProt P08684); test: Inhibition of human microsomal CYP3A4 expressed in baculovirus infected BTI-TN-5B1-4 cells at 10 uM incubated for 30 mins by luciferase assay relative to control; format: ADME
# Summary of the method: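 CYP1A2, 2C9, 2C19, 2D6 and 3A4 in microsomes from baculovirus-infected insect cells, each with a P450-Glo luminogenic substrate. Inhibition read as loss of light; single-point at 10 μM, triplicate.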
# Trypanosoma brucei [6] = test: Potentiation of methotrexate-induced antitrypanosomal activity against Trypanosoma brucei Lister 427 bloodstream form assessed as combination index at EC50 after 72 hrs by resazurin dye-based assay; format: functional
# [7] = Selectivity index, ratio of CC50 for human THP1 cells to EC50 for Leishmania infantum amastigote form; format: toxicity; details: read-out: Ratio CC50/EC50
# Summary of the method: (§1)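 Selectivity index = CC50 in the human host or cytotoxicity cell line divided by parasite EC50.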
# Trypanosoma brucei [8] = test: Antitrypanosomal activity against Trypanosoma brucei Lister 427 bloodstream form at 30:1 methotrexate to test compound ratio after 72 hrs by resazurin dye-based assay; format: functional, organism-based; details: Lister 427, 72 h
# Trypanosoma brucei [9] = test: Potentiation of methotrexate-induced antitrypanosomal activity against Trypanosoma brucei Lister 427 bloodstream form at 10 uM after 72 hrs by resazurin dye-based assay; format: functional
# Trypanosoma brucei [10] = test: Antitrypanosomal activity against Trypanosoma brucei Lister 427 bloodstream form assessed as parasite growth inhibition at 50 uM after 72 hrs by SYBR Green assay relative to control; format: functional; details: Lister 427, 72 h, read-out: GI
# [11] = Selectivity index, ratio of CC50 for human A549 cells to EC50 for Trypanosoma brucei Lister 427 bloodstream form; format: toxicity; details: read-out: Ratio CC50/EC50; summary of the method: as §1
# [12] = Cytotoxicity against human U2OS cells assessed as decrease in viable cells after 72 hrs by cell number count in anti-T. cruzi high content imaging assay; details: U2OS cells
# [13] = Cytotoxicity against human WI38 cells assessed as growth inhibition at 10 uM after 48 hrs by CellTiter-Glo assay relative to control; values are per cent of control; details: WI38 cells
# [14] = Selectivity index, ratio of CC50 for human U2OS cells to EC50 for Trypanosoma cruzi amastigote form; format: toxicity; details: read-out: Ratio CC50/EC50; summary of the method: as §1
# Trypanosoma brucei [15] = test: Antitrypanosomal activity against Trypanosoma brucei Lister 427 bloodstream form at 6:1 methotrexate to test compound ratio after 72 hrs by resazurin dye-based assay; format: functional, organism-based; details: Lister 427, 72 h
# [16] = Selectivity ratio of EC50 for Trypanosoma cruzi amastigote form to EC50 for Trypanosoma brucei Lister 427 bloodstream form; format: functional
# Chain of CYP3A4 (P08684 whole entry): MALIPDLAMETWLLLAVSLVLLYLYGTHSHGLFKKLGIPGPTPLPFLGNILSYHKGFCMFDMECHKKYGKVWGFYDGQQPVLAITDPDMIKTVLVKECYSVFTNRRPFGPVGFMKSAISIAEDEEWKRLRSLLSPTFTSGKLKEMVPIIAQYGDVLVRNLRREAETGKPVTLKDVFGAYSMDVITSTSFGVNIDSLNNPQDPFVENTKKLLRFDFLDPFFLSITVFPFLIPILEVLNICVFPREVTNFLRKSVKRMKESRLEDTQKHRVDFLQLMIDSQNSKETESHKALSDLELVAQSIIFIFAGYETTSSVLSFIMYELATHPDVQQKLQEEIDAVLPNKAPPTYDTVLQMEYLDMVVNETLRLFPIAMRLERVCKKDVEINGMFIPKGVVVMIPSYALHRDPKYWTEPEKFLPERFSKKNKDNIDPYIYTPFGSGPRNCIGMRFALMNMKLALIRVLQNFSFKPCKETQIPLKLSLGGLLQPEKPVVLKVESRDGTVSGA
SMILES,CC50 at 72 h [1] [µM],EC50 (Trypanosoma brucei [2]) [µM],inhibition [3] [%],EC50 (Leishmania infantum) [µM],EC50 (Trypanosoma brucei [4]) [µM],"cell growth (% of control) at 48 h, 10 µM [5] [%]","inhibition at 0.5 h, 10 µM (CYP3A4) [%]",CI (Trypanosoma brucei [6]),selectivity ratio [7],EC50 (Trypanosoma brucei [8]) [µM],PF (Trypanosoma brucei [9]),inhibition of growth at 50 µM (Trypanosoma brucei [10]) [%],selectivity ratio [11],CC50 at 72 h [12] [µM],"cell growth (% of control) at 48 h, 10 µM [13] [%]",selectivity ratio [14],EC50 (Trypanosoma brucei [15]) [µM],Ratio EC50 [16]
NC(=S)N/N=C/c1ccc(OCc2ccc(Cl)c(Cl)c2)cc1,82,2.31,0.59,6.14,0.44,72.5,10.6,0.41,13,0.11,0.8,100,8,72,89.4,55,–,–
COc1ccc(-c2cccc(/C=N/NC(N)=S)c2)cc1OC,–,7.45,4.76,–,4.72,90.5,-2.53,0.28,–,–,0.81,93.9,7,–,106,–,0.59,4
